Source: ChEMBL document CHEMBL1926651, “Design, synthesis, antiviral and cytostatic evaluation of novel isoxazolidine nucleotide analogues with a 1,2,3-triazole linker” (Eur J Med Chem, 2012)
Active and inactive are the calls of the source. The calls are words filed in the database; no cut-off is given here.

Columns and labels:
[1] = system: Vesicular stomatitis virus; assay: Antiviral activity against Vesicular stomatitis virus infected in human HEL cells assessed as inhibition of viral plaque formation at 250 uM; type: functional, organism-based
Summary of the method: (§1)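 Confluent host cell monolayers were inoculated with 100 CCID50 of virus in the presence of test compound at serial dilutions (250, 50, 10, … μM). Viral cytopathicity was scored once it reached completion in untreated virus-infected controls.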

[2] = system: Mammalian orthoreovirus 1; assay: Antiviral activity against Reovirus-1 infected in african green monkey Vero cells assessed as inhibition of viral plaque formation at 250 uM; type: functional, organism-based; summary of the method: as §1
Human alphaherpesvirus 3 [3] = assay: Antiviral activity against thymidine kinase-positive Varicella Zoster virus Oka infected in human HEL cells assessed as inhibition of viral plaque formation at 250 uM; type: functional, cell-based; settings: strain Oka vaccine
L1210 = assay: Cytotoxicity against mouse L1210 cells 2 days by coulter counting; type: functional; settings: L1210, 48 h
Summary of the method: (§2)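 Cells were suspended at 300,000–500,000 cells/mL and added 1:1 to compound dilutions. Incubation was at 37 °C, 2 days for L1210 and 3 days for CEM, HeLa and HEL. Cells were counted with a Coulter counter. CC50 is the concentration inhibiting cell proliferation by 50%.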

HEL [4] = assay: Cytotoxicity against human HEL cells assessed as change in cell morphology up to 100 uM; type: cell-based
Summary of the method: (§3)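 Uninfected host-cell cultures were examined under the microscope. MCC was taken as the lowest compound concentration producing a detectable alteration of normal cell morphology, assessed at concentrations up to 100 μM.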

Human alphaherpesvirus 3 [5] = assay: Antiviral activity against thymidine kinase-deficient Varicella Zoster virus 07/1 infected in human HEL cells assessed as inhibition of viral plaque formation at 250 uM; type: functional, organism-based
Felid alphaherpesvirus 1 = assay: Antiviral activity against Felid herpesvirus 1 infected in CrFK cells assessed as inhibition of viral plaque formation at 250 uM; type: functional, organism-based; summary of the method: as §1
[6] = system: Respiratory syncytial virus; assay: Antiviral activity against Respiratory syncytial virus infected in human HeLa cells assessed as inhibition of viral plaque formation at 250 uM; type: functional, organism-based; summary of the method: as §1
HEL [7] = assay: Cytotoxicity against human HEL cells 3 days by coulter counting; type: functional; settings: 72 h; summary of the method: as §2
Vaccinia virus = assay: Antiviral activity against Vaccinia virus infected in human HEL cells assessed as inhibition of viral plaque formation at 250 uM; type: functional, organism-based; settings: Orthopoxvirus vaccinia; summary of the method: as §1
Human respirovirus 3 = assay: Antiviral activity against Parainfluenza-3 virus infected in african green monkey Vero cells assessed as inhibition of viral plaque formation at 250 uM; type: functional, organism-based; summary of the method: as §1
Human alphaherpesvirus 1 [8] = assay: Antiviral activity against thymidine kinase-deficient acv-resistant Herpes simplex virus 1 KOS infected in human HEL cells assessed as inhibition of viral plaque formation at 250 uM; type: functional, organism-based
Human betaherpesvirus 5 [9] = assay: Antiviral activity against Human cytomegalovirus Davis infected in human HEL cells assessed as inhibition of viral plaque formation at 250 uM; type: functional, organism-based
Human betaherpesvirus 5 [10] = assay: Antiviral activity against Human cytomegalovirus AD169 infected in human HEL cells assessed as inhibition of viral plaque formation at 250 uM; type: functional, organism-based
HeLa [11] = assay: Cytotoxicity against human HeLa cells assessed as change in cell morphology up to 100 uM; type: cell-based; summary of the method: as §3
Human alphaherpesvirus 2 = assay: Antiviral activity against Herpes simplex virus 2 G infected in human HEL cells assessed as inhibition of viral plaque formation at 250 uM; type: functional, organism-based; settings: strain G
[12] = Cytotoxicity against CRFK cells assessed as change in cell morphology up to 100 uM; type: cell-based, Felis catus; settings: cat; summary of the method: as §3
HeLa [13] = assay: Cytotoxicity against human HeLa cells 3 days by coulter counting; type: functional; settings: 72 h; summary of the method: as §2
Coxsackievirus B4 [14] = assay: Antiviral activity against Coxsackievirus B4 infected in human HeLa cells assessed as inhibition of viral plaque formation at 250 uM; type: functional, organism-based; summary of the method: as §1
Coxsackievirus B4 [15] = assay: Antiviral activity against Coxsackievirus B4 infected in african green monkey Vero cells assessed as inhibition of viral plaque formation at 250 uM; type: functional, organism-based; summary of the method: as §1
Feline coronavirus = assay: Antiviral activity against Feline coronavirus infected in CrFK cells assessed as inhibition of viral plaque formation at 250 uM; type: functional, organism-based; summary of the method: as §1
Sindbis virus = assay: Antiviral activity against Sindbis virus infected in african green monkey Vero cells assessed as inhibition of viral plaque formation at 250 uM; type: functional, organism-based; summary of the method: as §1
Punta Toro virus = assay: Antiviral activity against Punta Toro virus infected in african green monkey Vero cells assessed as inhibition of viral plaque formation at 250 uM; type: functional, organism-based
[16] = system: Human immunodeficiency virus 1; assay: Antiviral activity against Human immunodeficiency virus 1 infected in human CEM cells assessed as inhibition of virus-induced giant cell formation after 4 days by microscopic analysis; type: functional, organism-based; settings: CCRF-CEM
Summary of the method: (§4)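 CEM cells at about 3 × 10⁵ cells/cm³ were infected with 100 CCID50/mL of HIV-1(IIIB) or HIV-2(ROD), then seeded into wells holding test compound dilutions. After 4 days at 37 °C, virus-induced giant cell formation was scored microscopically.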

MDCK = assay: Cytotoxicity against MDCK cells assessed as change in cell morphology up to 100 uM; type: cell-based, Canis lupus familiaris; settings: dog; summary of the method: as §3
[17] = system: Human immunodeficiency virus 2; assay: Antiviral activity against Human immunodeficiency virus 2 infected in human CEM cells assessed as inhibition of virus-induced giant cell formation after 4 days by microscopic analysis; type: functional, organism-based; settings: CCRF-CEM; summary of the method: as §4
Vero = assay: Cytotoxicity against african green monkey Vero cells assessed as change in cell morphology up to 100 uM; type: cell-based; settings: chlorocebus sabaeus; summary of the method: as §3
Human alphaherpesvirus 1 [18] = assay: Antiviral activity against Herpes simplex virus 1 KOS infected in human HEL cells assessed as inhibition of viral plaque formation at 250 uM; type: functional, organism-based; summary of the method: as §1
[19] = system: Vesicular stomatitis virus; assay: Antiviral activity against Vesicular stomatitis virus infected in human Hela cells assessed as inhibition of viral plaque formation at 250 uM; type: functional, organism-based
CCRF-CEM = assay: Cytotoxicity against human CEM cells 3 days by coulter counting; type: functional; settings: 72 h; summary of the method: as §2

For `CCOP(=O)(OCC)[C@@H]1C[C@@H](n2cc(-c3ccccc3)nn2)ON1C` (racemic), the Activity [1] was “inactive”, the Activity [2] was “inactive” and the Activity (Human alphaherpesvirus 3 [3]) was “inactive”. The CC50 (L1210) was > 250 µM, the Activity (HEL [4]) was “Non-toxic” and the Activity (Human alphaherpesvirus 3 [5]) was “inactive”. For the same compound, the Activity (Felid alphaherpesvirus 1) was “inactive”, the Activity [6] was “inactive” and the CC50 (HEL [7]) was 40 µM. The Activity (Vaccinia virus) was “inactive”, the Activity (Human respirovirus 3) was “inactive” and the Activity (Human alphaherpesvirus 1 [8]) was “inactive”. For the same compound, the Activity (Human betaherpesvirus 5 [9]) was “inactive”, the Activity (Human betaherpesvirus 5 [10]) was “inactive” and the Activity (HeLa [11]) was “Non-toxic”. The Activity (Human alphaherpesvirus 2) was “inactive”, the Activity [12] was “Non-toxic” and the CC50 (HeLa [13]) was > 250 µM. The Activity (Coxsackievirus B4 [14]) was “inactive”, the Activity (Coxsackievirus B4 [15]) was “inactive” and the Activity (Feline coronavirus) was “inactive”. For the same compound, the Activity (Sindbis virus) was “inactive”, the Activity (Punta Toro virus) was “inactive” and the Activity [16] was “inactive”. The Activity (MDCK) was “Non-toxic”, the Activity [17] was “inactive” and the Activity (Vero) was “Non-toxic”. The Activity (Human alphaherpesvirus 1 [18]) was “inactive”, the Activity [19] was “inactive” and the CC50 (CCRF-CEM) was > 250 µM.

With `CCOP(=O)(OCC)[C@@H]1C[C@@H](n2cc(-c3cccc(F)c3)nn2)ON1C` (racemic) the Activity [1] was “inactive”, the Activity [2] was “inactive” and the Activity (Human alphaherpesvirus 3 [3]) was “inactive”. For the same compound, the CC50 (L1210) was ≥ 250 µM, the Activity (HEL [4]) was “Non-toxic” and the Activity (Human alphaherpesvirus 3 [5]) was “inactive”. For the same compound, the Activity (Felid alphaherpesvirus 1) was “inactive”, the Activity [6] was “inactive” and the CC50 (HEL [7]) was 40 µM. For the same compound, the Activity (Vaccinia virus) was “inactive”, the Activity (Human respirovirus 3) was “inactive” and the Activity (Human alphaherpesvirus 1 [8]) was “inactive”. For the same compound, the Activity (Human betaherpesvirus 5 [9]) was “inactive”, the Activity (Human betaherpesvirus 5 [10]) was “inactive” and the Activity (HeLa [11]) was “Non-toxic”. The Activity (Human alphaherpesvirus 2) was “inactive”, the Activity [12] was “Non-toxic” and the CC50 (HeLa [13]) was ≥ 250 µM. The Activity (Coxsackievirus B4 [14]) was “inactive”, the Activity (Coxsackievirus B4 [15]) was “inactive” and the Activity (Feline coronavirus) was “inactive”. For the same compound, the Activity (Sindbis virus) was “inactive”, the Activity (Punta Toro virus) was “inactive” and the Activity [16] was “inactive”. The Activity (MDCK) was “Non-toxic”, the Activity [17] was “inactive” and the Activity (Vero) was “Non-toxic”. For the same compound, the Activity (Human alphaherpesvirus 1 [18]) was “inactive”, the Activity [19] was “inactive” and the CC50 (CCRF-CEM) was > 250 µM.

With `CCOP(=O)(OCC)[C@@H]1C[C@@H](n2cc(-c3ccc(F)cc3F)nn2)ON1C` (racemic) the Activity [1] was “inactive”, the Activity [2] was “inactive” and the Activity (Human alphaherpesvirus 3 [3]) was “inactive”. The CC50 (L1210) was 131 µM, the Activity (HEL [4]) was “Non-toxic” and the Activity (Human alphaherpesvirus 3 [5]) was “inactive”. For the same compound, the Activity (Felid alphaherpesvirus 1) was “inactive”, the Activity [6] was “inactive” and the CC50 (HEL [7]) was 59 µM. The Activity (Vaccinia virus) was “inactive”, the Activity (Human respirovirus 3) was “inactive” and the Activity (Human alphaherpesvirus 1 [8]) was “inactive”. The Activity (Human betaherpesvirus 5 [9]) was “inactive”, the Activity (Human betaherpesvirus 5 [10]) was “inactive” and the Activity (HeLa [11]) was “Non-toxic”. For the same compound, the Activity (Human alphaherpesvirus 2) was “inactive”, the Activity [12] was “Non-toxic” and the CC50 (HeLa [13]) was 162 µM. The Activity (Coxsackievirus B4 [14]) was “inactive”, the Activity (Coxsackievirus B4 [15]) was “inactive” and the Activity (Feline coronavirus) was “inactive”. The Activity (Sindbis virus) was “inactive”, the Activity (Punta Toro virus) was “inactive” and the Activity [16] was “inactive”. For the same compound, the Activity (MDCK) was “Non-toxic”, the Activity [17] was “inactive” and the Activity (Vero) was “Non-toxic”. For the same compound, the Activity (Human alphaherpesvirus 1 [18]) was “inactive”, the Activity [19] was “inactive” and the CC50 (CCRF-CEM) was ≥ 250 µM.

In the case of `CCOP(=O)(OCC)[C@@H]1C[C@@H](n2cc(-c3ccccn3)nn2)ON1C` (racemic), the Activity [1] is reported as “inactive”, the Activity [2] is reported as “inactive” and the Activity (Human alphaherpesvirus 3 [3]) is reported as “inactive”. For the same compound, the CC50 (L1210) was ≥ 250 µM, the Activity (HEL [4]) was “Non-toxic” and the Activity (Human alphaherpesvirus 3 [5]) was “inactive”. The Activity (Felid alphaherpesvirus 1) was “inactive”, the Activity [6] was “inactive” and the CC50 (HEL [7]) was 62 µM. For the same compound, the Activity (Vaccinia virus) was “inactive”, the Activity (Human respirovirus 3) was “inactive” and the Activity (Human alphaherpesvirus 1 [8]) was “inactive”. The Activity (Human betaherpesvirus 5 [9]) was “inactive”, the Activity (Human betaherpesvirus 5 [10]) was “inactive” and the Activity (HeLa [11]) was “Non-toxic”. For the same compound, the Activity (Human alphaherpesvirus 2) was “inactive”, the Activity [12] was “Non-toxic” and the CC50 (HeLa [13]) was > 250 µM. For the same compound, the Activity (Coxsackievirus B4 [14]) was “inactive”, the Activity (Coxsackievirus B4 [15]) was “inactive” and the Activity (Feline coronavirus) was “inactive”. For the same compound, the Activity (Sindbis virus) was “inactive”, the Activity (Punta Toro virus) was “inactive” and the Activity [16] was “inactive”. The Activity (MDCK) was “Non-toxic”, the Activity [17] was “inactive” and the Activity (Vero) was “Non-toxic”. For the same compound, the Activity (Human alphaherpesvirus 1 [18]) was “inactive”, the Activity [19] was “inactive” and the CC50 (CCRF-CEM) was > 250 µM.

For `CCOP(=O)(OCC)[C@@H]1C[C@@H](n2cc(-c3ccccc3F)nn2)ON1C` (relative stereo), the Activity [1] was “inactive”, the Activity [2] was “inactive” and the Activity (Human alphaherpesvirus 3 [3]) was “inactive”. The CC50 (L1210) was 120 µM, the Activity (HEL [4]) was “Non-toxic” and the Activity (Human alphaherpesvirus 3 [5]) was “inactive”. The Activity (Felid alphaherpesvirus 1) was “inactive”, the Activity [6] was “inactive” and the CC50 (HEL [7]) was 73 µM. For the same compound, the Activity (Vaccinia virus) was “inactive”, the Activity (Human respirovirus 3) was “inactive” and the Activity (Human alphaherpesvirus 1 [8]) was “inactive”. For the same compound, the Activity (Human betaherpesvirus 5 [9]) was “inactive”, the Activity (Human betaherpesvirus 5 [10]) was “inactive” and the Activity (HeLa [11]) was “Non-toxic”. The Activity (Human alphaherpesvirus 2) was “inactive”, the Activity [12] was “Non-toxic” and the CC50 (HeLa [13]) was 202 µM. The Activity (Coxsackievirus B4 [14]) was “inactive”, the Activity (Coxsackievirus B4 [15]) was “inactive” and the Activity (Feline coronavirus) was “inactive”. For the same compound, the Activity (Sindbis virus) was “inactive”, the Activity (Punta Toro virus) was “inactive” and the Activity [16] was “inactive”. The Activity (MDCK) was “Non-toxic”, the Activity [17] was “inactive” and the Activity (Vero) was “Non-toxic”. For the same compound, the Activity (Human alphaherpesvirus 1 [18]) was “inactive”, the Activity [19] was “inactive” and the CC50 (CCRF-CEM) was > 250 µM.
